Results from different studies.
Each line is one published result; the experiments were not run side by side.
Target: Receptor-interacting serine/threonine-protein kinase 1 (RIPK1, Homo sapiens, UniProt Q13546)
Residues used in one study (Q13546 1-671): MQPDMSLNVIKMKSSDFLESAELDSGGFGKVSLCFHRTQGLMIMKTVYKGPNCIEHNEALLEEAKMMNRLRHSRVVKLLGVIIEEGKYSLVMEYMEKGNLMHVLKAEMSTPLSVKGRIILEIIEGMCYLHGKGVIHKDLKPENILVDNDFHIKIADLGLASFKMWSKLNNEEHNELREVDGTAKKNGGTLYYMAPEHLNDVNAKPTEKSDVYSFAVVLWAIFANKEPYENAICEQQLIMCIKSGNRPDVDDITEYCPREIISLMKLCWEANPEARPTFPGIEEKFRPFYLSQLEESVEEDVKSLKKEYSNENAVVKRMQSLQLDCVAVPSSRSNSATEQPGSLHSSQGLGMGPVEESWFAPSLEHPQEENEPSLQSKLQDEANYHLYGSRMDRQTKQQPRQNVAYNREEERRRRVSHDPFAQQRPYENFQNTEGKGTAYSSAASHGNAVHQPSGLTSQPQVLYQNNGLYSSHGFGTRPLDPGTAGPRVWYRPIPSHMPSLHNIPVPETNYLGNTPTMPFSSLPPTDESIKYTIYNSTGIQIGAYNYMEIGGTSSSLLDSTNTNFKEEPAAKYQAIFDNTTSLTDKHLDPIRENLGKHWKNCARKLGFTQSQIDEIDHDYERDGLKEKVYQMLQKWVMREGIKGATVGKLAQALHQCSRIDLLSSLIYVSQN

SMILES | read-out | method | concentration | remaining binding
CCN1CCN(Cc2ccc(C(=O)Nc3ccc(C)c(Oc4ccc5c(c4)CC(=O)N5)c3)cc2C(F)(F)F)CC1 | binding | competition with immobilised ligand | 1 µM | 86%
O=C(c1ccc(Nc2ncc(Cl)c(-c3ccc(Cl)s3)n2)cc1)N1CCC(N2CCCC2)CC1 | binding | competition with immobilised ligand | 1 µM | 0.5%
CCc1ccccc1C(=O)Nc1n[nH]c2c(C)c(F)c(C3C(C#N)=C(C)N(C)C(C)=C3C#N)cc12 | cell-free assay | competition with immobilised ligand | 1 µM | 100%
CNC(=O)[C@@H]1CC[C@@H](n2c(-c3ccc4cnccc4c3)nc3ccc(C(=O)NCc4cccc(C(N)=O)c4)cc32)C1 | binding | competition with immobilised ligand | 1 µM | 100%
O=C(NCCCN1CCOCC1)c1ccc(Nc2nccc(-c3cc4ccccc4s3)n2)cc1 | binding | competition with immobilised ligand | 1 µM | 65%
O=C(Nc1ccc(Oc2ccc(F)cc2)cc1)N1CCc2ncccc2[C@H]1c1ccc(F)cc1 | cell-free assay | competition with immobilised ligand | 1 µM | 100%
C=CC(=O)N1CCC(C(=O)NCC(=O)N2CCN(c3nc(-c4cnc(N)nc4C(F)F)nc(N4CCOCC4)n3)CC2)CC1 | binding | competition with immobilised ligand | 1 µM | 100%
COc1cc(-c2cn(C3CCc4c(F)cccc4N(CC(F)(F)F)C3=O)nn2)ccc1-n1cnc(C)c1 (stereo not drawn) | cell-free assay | competition with immobilised ligand | 1 µM | 100%
O=C(NCC1CCOCC1)c1n[nH]cc1NC(=O)c1c(F)cccc1F | binding | competition with immobilised ligand | 1 µM | 94%
N[C@@H]1CCN(c2nccc(-c3cnn4ncccc34)n2)C1 | binding |  | 1 µM | 100%
c1cncc(-c2cccc(Nc3nccc(NC4CCCCC4)n3)c2)c1 | binding | competition with immobilised ligand | 10 µM | 98%
O=C(NCCCN1CCOCC1)c1ccc(Nc2ncc(Cl)c(-c3ccc(Cl)s3)n2)cc1 | binding | competition with immobilised ligand | 1 µM | 45%
CCCCN(CCCC)C(=O)CN1C[C@@H](c2cc(OC)c3c(c2)OCO3)[C@H](C(=O)O)[C@H]1CC(C)(C)CCC | cell-free assay | competition with immobilised ligand | 1 µM | 100%
CN(CCCC(F)(F)F)c1nccc(-c2cnn3ncccc23)n1 | binding |  | 1 µM | 97%
O=C(N1CCS(=O)(=O)CC1)N1C[C@H](c2ccc(OC(F)(F)F)cc2)C[C@H](c2nc(C3CC3)no2)C1 | cell-free assay | competition with immobilised ligand | 1 µM | 100%
c1cnn2ncc(-c3ccnc(N4CCC45COC5)n3)c2c1 | binding |  | 1 µM | 83%
CNCc1ccccc1-c1csc([C@@H](C)Nc2nc(C)nc3cc(OC)c(OC)cc23)c1 | cell-free assay | competition with immobilised ligand | 1 µM | 97%
COc1ccnn2ncc(-c3ccnc(N(C)C)n3)c12 | binding |  | 1 µM | 96%
